Measured values from ChEMBL document CHEMBL1799970, “Dipyrimidine amines: a novel class of chemokine receptor type 4 antagonists with high specificity” (J Med Chem, 2010).
The source made the active and inactive calls. The calls are words filed in the database; no cut-off is given here. Where a SMILES comes first, the peptide text is derived from it. Bridges are numbered along the chain shown (N, C = ends). [ ]: non-standard residue; d: D form. 2Nal = N[C@@H](Cc1ccc2ccccc2c1)C(=O)O; Cit = NC(=O)NCCC[C@H](N)C(=O)O

Assays:
[1] = target: T1, C-X-C chemokine receptor type 4 (Homo sapiens, UniProt P61073); assay: Displacement of biotinylated-TN14003 from CXCL12 binding site of CXCR4 in human MDA-MB-231 cells assessed as concentration required to inhibit >50% using rhodamine staining; type: cell-based
T1 sequence (P61073 whole entry): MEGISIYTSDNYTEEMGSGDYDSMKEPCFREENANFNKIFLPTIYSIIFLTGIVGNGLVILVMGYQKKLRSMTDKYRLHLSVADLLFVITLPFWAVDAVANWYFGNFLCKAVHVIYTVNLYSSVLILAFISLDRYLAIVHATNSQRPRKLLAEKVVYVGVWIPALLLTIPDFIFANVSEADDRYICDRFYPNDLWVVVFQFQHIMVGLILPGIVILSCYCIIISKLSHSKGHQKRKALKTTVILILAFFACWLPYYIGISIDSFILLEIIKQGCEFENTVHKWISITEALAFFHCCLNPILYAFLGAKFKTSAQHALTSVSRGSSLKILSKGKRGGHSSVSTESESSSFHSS
Outline: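 MDA-MB-231 cells preincubated with compound at 1, 10, 100, 1000 nM, fixed in 4% formaldehyde, incubated with 50 nM biotinylated peptide antagonist then streptavidin-rhodamine; EC is lowest concentration blocking >50% of binding.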

[2] = target: T1, C-X-C chemokine receptor type 4; assay: Antagonist activity at CXCR4 in human MDA-MB-231 cells assessed as inhibition of CXCL12-mediated cell invasion at 10 nM by […] cell invasion assay; type: functional, cell-based
[3] = target: T1, C-X-C chemokine receptor type 4; assay: Antagonist activity at CXCR4 in human MDA-MB-231 cells assessed as inhibition of CXCL12-mediated cell invasion at 100 nM by […] cell invasion assay; type: functional, cell-based
Mus musculus [4] = assay: Antiinflammatory activity in C57BL/6L mouse assessed as inhibition of carrageenan-induced paw edema at 10 mg/kg, ip administered 30 mins before carrageenan challenge measured after 76 hrs; type: functional; conditions: for inhibition in vivo at 10 mg/kg: route intraperitoneal
MDA-MB-231 [5] = assay: Antiangiogenic activity against human MDA-MB-231 cells xenografted in nude mouse assessed as hemoglobin level at 10 mg/kg, sc measured after 10 days by […] plug assay; type: functional; conditions: route subcutaneous; for inhibition in vivo at 10 mg/kg: Mus musculus, MDA-MB-231, sc, 240 h
Outline: (§1)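 Nude mice, two s.c. flank plugs each (6 mice/group): 2×10^5 MDA-MB-231 cells in 0.5 mL growth factor-reduced Matrigel with compound mixed at 1 µM. From next day, daily s.c. dosing between plugs (10 mg/kg; peptide 300 µg/kg). Day 10 plugs excised, homogenized in water; supernatant with Drabkin's solution, 52 °C 10 min then RT 20 min, A540.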

Mus musculus [6] = assay: Protection against bleomycin-induced lung injury in mouse assessed as decrease in lung fibrosis at 300 ug/kg, ip administered 1 day before bleomycin treatment and daily for 20 days by hematoxylin and eosin staining; type: functional; parameters: scale not given: the % may be the effect or the level left
Outline: (§2)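 Mice, 10/group, anesthetized with isoflurane; 4 U/kg bleomycin in 100 µL PBS instilled intratracheally. Dosing i.p. (10 mg/kg, 300 µg/kg, or saline) from 1 day before bleomycin, daily for 20 days. Lungs harvested day 20, H&E-stained sections examined microscopically.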

[7] = Antimetastatic activity against HGF/TGF-beta/CXCR4/MMP2 expressing human OMM 2.3 cells xenografted in nude mouse eye assessed as decrease in number of hepatic micrometastases at 300 ug/kg, ip administered 3 days after tumor implantation QD for 28 days by hematoxylin and eosin staining; type: functional; parameters: scale not given: the % may be the effect or the level left
Outline: (§3)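 Female nude mice, 10/group; 1×10^6 OMM2.3 cells into posterior chamber of right eye day 0. Daily i.p. dosing (10 mg/kg or 300 µg/kg in 0.1 mL 45% cyclodextrin) from day 3; vehicle controls; tumor eyes enucleated day 7. Day 28 livers formalin-fixed, H&E; micrometastases (<100 µm) counted in six central sections, averaged per section.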

Mus musculus [8] = assay: Protection against bleomycin-induced lung injury in mouse assessed as decrease in alveolar structural distortion at 300 ug/kg, ip administered 1 day before bleomycin treatment and daily for 20 days by hematoxylin and eosin staining; type: functional, organism-based; outline: as §2
MDA-MB-231 [9] = assay: Antiangiogenic activity against human MDA-MB-231 cells xenografted in nude mouse assessed as hemoglobin level at 300 ug/kg, sc measured after 10 days by […] plug assay; type: functional, organism-based; outline: as §1
Mus musculus [10] = assay: Protection against bleomycin-induced lung injury in mouse assessed as decrease in interstitial structural distortion at 300 ug/kg, ip administered 1 day before bleomycin treatment and daily for 20 days by hematoxylin and eosin staining; type: functional, organism-based; outline: as §2
Mus musculus [11] = assay: Antiinflammatory activity in C57BL/6L mouse assessed as inhibition of carrageenan-induced paw edema at 300 ug/kg, ip administered 30 mins before carrageenan challenge measured after 76 hrs; type: functional, organism-based
[12] = target: T1, C-X-C chemokine receptor type 4; assay: Antagonist activity at human CXCR4 expressed in human U87 cells expressing CD4 assessed as inhibition of CXCL12-induced cAMP production pretreated for 15 mins before forskolin challenge by TR-FRET analysis; type: functional, cell-based, U-87MG ATCC
[13] = target: T2, C-C chemokine receptor type 3 (Homo sapiens) (UniProt P51677); assay: Antagonist activity at human CCR3 expressed in human U87 cells expressing CD4 assessed as inhibition of CCL5-induced cAMP production pretreated for 15 mins before forskolin challenge by TR-FRET analysis; type: functional, cell-based; conditions: U-87MG ATCC
T2 sequence (whole entry): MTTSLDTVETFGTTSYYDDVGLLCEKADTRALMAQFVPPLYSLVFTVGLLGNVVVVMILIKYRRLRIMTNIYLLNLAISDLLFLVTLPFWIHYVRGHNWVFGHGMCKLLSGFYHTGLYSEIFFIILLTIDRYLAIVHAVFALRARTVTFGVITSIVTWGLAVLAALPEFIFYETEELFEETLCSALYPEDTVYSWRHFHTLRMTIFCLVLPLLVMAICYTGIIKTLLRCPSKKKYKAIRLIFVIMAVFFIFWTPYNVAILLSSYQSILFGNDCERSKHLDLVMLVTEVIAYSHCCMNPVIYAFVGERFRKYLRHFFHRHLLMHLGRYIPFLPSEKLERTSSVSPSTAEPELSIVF
Outline: (§4)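 U87CD4CCR3 or U87CD4CCR5 cells pretreated with compound 15 min at room temperature, then stimulated with 150 ng/mL CCL5 in presence of 5 µM forskolin; cAMP measured by TR-FRET LANCE kit.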

[14] = target: C-C chemokine receptor type 5 (Homo sapiens) (UniProt P51681); assay: Antagonist activity at human CCR5 expressed in human U87 cells expressing CD4 assessed as inhibition of CCL5-induced cAMP production pretreated for 15 mins before forskolin challenge by TR-FRET analysis; type: functional, cell-based; conditions: U-87MG ATCC; outline: as §4
Chain of C-C chemokine receptor type 5 (Homo sapiens) (P51681 whole entry, looked up): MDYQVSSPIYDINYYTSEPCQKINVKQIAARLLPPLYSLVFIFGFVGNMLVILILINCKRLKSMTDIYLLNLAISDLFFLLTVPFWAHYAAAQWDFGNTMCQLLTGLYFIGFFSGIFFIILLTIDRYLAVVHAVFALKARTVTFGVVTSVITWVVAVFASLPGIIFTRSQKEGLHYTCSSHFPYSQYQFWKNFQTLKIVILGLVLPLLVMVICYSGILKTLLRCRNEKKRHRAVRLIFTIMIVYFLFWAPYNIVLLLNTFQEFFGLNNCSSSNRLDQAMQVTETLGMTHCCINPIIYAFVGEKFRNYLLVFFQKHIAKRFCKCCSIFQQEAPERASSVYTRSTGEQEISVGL

Mus musculus [15] = assay: Protection against bleomycin-induced lung injury in mouse assessed as decrease in alveolar structural distortion at 10 mg/kg, ip administered 1 day before bleomycin treatment and daily for 20 days by hematoxylin and eosin staining; type: functional, organism-based; parameters: dose 10 mg/kg; outline: as §2
Mus musculus [16] = assay: Protection against bleomycin-induced lung injury in mouse assessed as decrease in lung fibrosis at 10 mg/kg, ip administered 1 day before bleomycin treatment and daily for 20 days by hematoxylin and eosin staining; type: functional; parameters: scale not given: the % may be the effect or the level left; conditions: route intraperitoneal; outline: as §2
Mus musculus [17] = assay: Protection against bleomycin-induced lung injury in mouse assessed as decrease in interstitial structural distortion at 10 mg/kg, ip administered 1 day before bleomycin treatment and daily for 20 days by hematoxylin and eosin staining; type: functional, organism-based; parameters: dose 10 mg/kg; outline: as §2
[18] = Antimetastatic activity against HGF/TGF-beta/CXCR4/MMP2 expressing human OMM 2.3 cells xenografted in nude mouse eye assessed as decrease in number of hepatic micrometastases at 10 mg/kg, ip administered 3 days after tumor implantation QD for 28 days by hematoxylin and eosin staining; type: functional; parameters: scale not given: the % may be the effect or the level left; conditions: route intraperitoneal; outline: as §3
[19] = Half life in iv dosed mouse; type: ADME, organism-based; conditions: in vivo

SMILES	EC [1]	inhibition [2]	inhibition [3]	inhibition in vivo at 10 mg/kg (Mus musculus [4])	other results
Fc1ccc(NCc2ccc(CNc3ccc(F)cn3)cc2)nc1	100 nM	45%	68%		
c1ccc(NCc2ccc(CNc3ncccn3)cc2)cc1				20%	
COc1nccc(NCc2ccc(CNc3ccnc(OC)n3)cc2)n1	10 nM	24%	65%		inhibition in vivo at 10 mg/kg (MDA-MB-231 [5]): > 30%
COc1ncc(F)c(NCc2ccc(CNc3nc(OC)ncc3F)cc2)n1	1 nM	77%	100%	20%	
Fc1cnc(NCc2ccc(CNc3ncc(F)cn3)cc2)nc1	1 nM	75%	75%		
c1cnc(NCc2ccc(CNc3ccc(N4CCCC4)cc3)cc2)nc1	1 nM	57%	82%		
c1ccc(NCc2ccc(CNc3ncccn3)cc2)nc1	100 nM	58%	64%		
N=C(N)NCCC[C@H](NC(=O)[C@@H]1CSSC[C@H](NC(=O)[C@H](Cc2ccc3ccccc3c2)NC(=O)[C@H](CCCNC(=N)N)NC(=O)[C@@H](N)CCCNC(=N)N)C(=O)N[C@@H](Cc2ccc(O)cc2)C(=O)N[C@@H](CCCNC(N)=O)C(=O)N[C@@H](CCCCN)C(=O)N[C@H](CCCCN)C(=O)N2CCC[C@H]2C(=O)N[C@@H](Cc2ccc(O)cc2)C(=O)N[C@@H](CCCNC(=N)N)C(=O)N[C@@H](CCCNC(N)=O)C(=O)N1)C(N)=O (H-RR[2Nal]CY[Cit]K[dK]PYR[Cit]CR-NH2; disulfide 4-13)					Activity (Mus musculus [6]): 85%; Activity [7]: 50%; Activity (Mus musculus [8]): Active; inhibition (MDA-MB-231 [9]): Active; Activity (Mus musculus [10]): Active; inhibition (Mus musculus [11]): Active
Fc1ccccc1NCc1ccc(CNc2ncccn2)cc1		41%	62%		
c1cnc(NCc2ccc(CNc3ccccc3N3CCCC3)cc2)nc1	100 nM	61%	73%		
Fc1ccccc1NCc1ccc(CNc2ccccc2F)cc1	100 nM	32%	58%		
Clc1nc(Cl)nc(NCc2ccc(CNc3nc(Cl)nc(Cl)n3)cc2)n1	10 nM	61%	82%		
c1cnc(NCc2ccc(CNc3cccc(N4CCCC4)c3)cc2)nc1	10 nM	41%	78%		
Fc1nccc(NCc2ccc(CNc3ccnc(F)n3)cc2)n1	1 nM	65%	81%		
c1ccc(NCc2ccc(CNc3ccccn3)cc2)nc1					IC50 [12]: 1.8 nM; inhibition [13]: inactive; inhibition [14]: inactive; inhibition (Mus musculus [4]): Active
Fc1cnc(NCc2ccc(CNc3nccc(C(F)(F)F)n3)cc2)nc1	1 nM	73%	93%	20%	inhibition in vivo at 10 mg/kg (MDA-MB-231 [5]): > 30%
Clc1cccc(NCc2ccc(CNc3ncccn3)cc2)n1	1 nM	100%	100%	> 50%	inhibition in vivo at 10 mg/kg (MDA-MB-231 [5]): > 30%
Fc1cnc(Cl)nc1NCc1ccc(CNc2ccnc(NCCN3CCOCC3)n2)cc1	1 nM	84%	100%	> 50%	Activity (Mus musculus [15]): Active; Activity (Mus musculus [16]): 55%; Activity (MDA-MB-231 [5]): 70%; Activity (Mus musculus [17]): Active; IC50 [12]: 0.8 nM; Activity [18]: 50%; inhibition [13]: inactive; inhibition [14]: inactive; half-life [19]: 15 min
c1ccc(NCc2ccc(CNc3ccccc3)cc2)cc1		54%	64%		
Fc1cccc(NCc2ccc(CNc3cccc(F)n3)cc2)n1	100 nM	55%	85%		
Clc1ccc(NCc2ccc(CNc3ncccn3)cc2)nc1	10 nM	82%	100%	20%	
CCOCCN1CCN(C(=O)c2cnc(NCc3ccc(CNc4ncc(F)cn4)cc3)nc2C(F)(F)F)CC1	1 nM	34%	95%	20%	inhibition in vivo at 10 mg/kg (MDA-MB-231 [5]): > 30%; IC50 [12]: 5.4 nM; inhibition [13]: inactive; inhibition [14]: inactive
Fc1cccc(NCc2ccc(CNc3ncccn3)cc2)n1		53%	80%	> 50%	inhibition in vivo at 10 mg/kg (MDA-MB-231 [5]): > 30%
